INS promoter act: activators of insulin promoter-driven GFP, primary screen, imaging, TRM-6 cells, eGFP reporter, cell count; plate-scaled: unstimulated 0, stimulated control 100; activation, % at 2 µM; 0.81% of 130,000 active;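 active means activation at 2 µM above a set limit, confirmed on inspection of the cell images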;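 further: share of cells whose green reporter signal exceeds an intensity cutoff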
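System: human fetal islet-derived TRM-6 cells with tamoxifen-inducible insulin promoter–eGFP reporter; input: seeding density of 1,000 cells per well; buffer or medium: Low-glucose (5.5 mM) medium with tamoxifen; incubation: compound exposure 48 h, 37 °C; measured by: high-content imaging of fixed cells with Hoechst nuclear stain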
Numbers stand for hits; . = inactive. The full list was thinned out, with hits kept by preference.

SMILES	INS promoter act
CCOc1ccc([N+](=O)[O-])c(N)c1	.
Cc1ccc(S(=O)(=O)Nc2ccc3nc(-c4cccn4C)[nH]c3c2)cc1	.
COc1ccc(-n2c(C)cc(/C=N/Nc3nc(N4CCOCC4)nc(N4CCOCC4)n3)c2C)cc1	.
CN1C=CC2=C(C#N)C(N)C(C#N)(C#N)[C@H](c3ccccc3)[C@H]2C1 (stereo partly specified)	300
CCCc1cc(C(=O)Nc2cc(Br)ccc2O)no1	.
COc1ccc(CNc2nc3nc(C)c(Cl)c(C)n3n2)cc1OC	.
COc1ccc(/C=N/NC(=O)C(C)n2cnc3ccccc3c2=O)cc1 (stereo unspecified)	.
CCN1/C(=C/c2ccc3cc(C)ccc3[n+]2CC)Sc2ccccc21	.
COc1cc(OC)c(OC)cc1CNc1cc(C)ccc1OC	.
Cc1ccc(S(=O)(=O)CC(C)N2CCN(C3CCCCC3)CC2)cc1 (stereo unspecified)	.
CCOc1ccccc1CN1CCN(S(C)(=O)=O)CC1	.
COc1ccc(CCNC(=O)CSc2ccccn2)cc1OC	.
S=C1NCCOCCNC(=S)NCCOCCOCCOCCN1	.
CCc1ccc2c(c1)c1nnc(NN)nc1n2CC	.
CN1/C(=C\C(=O)C(F)F)C(C)(C)c2ccccc21	.
Cc1ccc(S(=O)(=O)N(C)C)cc1NC(=S)NC(=O)C12CC3CC(CC(C3)C1)C2	388
CCn1c(SCC(=O)c2cc(OC)ccc2OC)nnc1C1CC1	.
CCNc1nc(NCC)nc(Nn2cnnc2)n1	.
COC(=O)c1cccc(NC(=O)/C=C/c2ccc([N+](=O)[O-])cc2)c1	.
COc1cc(/C=N/Nc2snc(SC)c2C#N)ccc1O	.
CC(=O)N(C)c1ccc(NC(=O)c2ccco2)cc1	.
COc1ccc(CCc2nnc(CCC(=O)NCc3cnc4ccccn34)o2)cc1	.
O=C(N1CCCCCC1)N1CCN(C(=O)N2CCOCC2)CC1	487.5
COc1cccc(OC)c1C(=O)Nn1c(-c2cccs2)nc2ccccc2c1=O	.
CCC(=O)N1CCc2cc(S(=O)(=O)CCC(=O)NCc3ccc4c(c3)OCO4)ccc21	.
SMILES	INS promoter act
CC(C)OC(=O)CCNc1n[nH]c(=O)[nH]c1=O	543
COc1cc2c(cc1NC(=O)COc1ccccc1OC)oc1ccccc12	.
c1ccc(OCCOCCSc2ncccn2)cc1	.
CCOC(=O)NC(Nc1ccc(OC)cc1)(C(F)(F)F)C(F)(F)F	.
CCCCCNC(=O)C(C)Sc1ccc(Cl)cc1 (stereo unspecified)	.
CCOC(=O)c1nnn(CC(=O)N2N=C(c3ccc(Cl)cc3)CC2c2ccccc2)c1C(=O)OCC (stereo unspecified)	.
CNS(=O)(=O)c1cc(OC)ccc1OC	.
Cc1ccc(CSCC(=O)N2CCCC2)cc1	.
CCNc1nc(Oc2ccc(=O)[nH]n2)nc(SC)n1	.
CCCc1nn(CCc2ccccn2)c(N)c1CC	.
O=C(N1CCCCCC1)N1CCN(S(=O)(=O)N2CCCCC2)CC1	.
S=C(NCCCN1CCOCC1)Nc1ccc(Cl)cc1Cl	.
CC(OC(=O)c1ccc2c(=O)n3c(nc2c1)CCCCC3)C(=O)Nc1ccc(F)cc1Cl (stereo unspecified)	.
O=C(Nn1cnnc1)c1cccc(S(=O)(=O)N2CCOCC2)c1	.
CN(C)CCNc1ncnc2ccccc12	.
COc1cc2c(cc1NC(=O)CCCN1C(=O)CCC1=O)oc1ccccc12	506.3
COC(=O)Cc1ccc(O)c(N)c1	.
COc1ccc(NC(=O)C2CCC(=O)N2S(=O)(=O)c2ccc(C)cc2)c(OC)c1 (stereo unspecified)	.
CCOc1ccc2c(c1)-c1c(ssc1=S)C(C)(C)N2C(=O)c1ccco1	.
C=CCN1C(=O)NC2(O)C(=O)c3ccccc3C12O (stereo unspecified)	.
Cc1cc(C)c(C)c(Oc2ncnc(N)c2[N+](=O)[O-])c1	.
O=C(O)CCC(=O)N1CCN(c2cccc(Cl)c2)CC1	467
Cn1nc(C(=O)NCc2cccs2)c2ccccc2c1=O	76
O=C(CCc1nc2ccccc2c(=O)[nH]1)N1CCN(c2ccc(F)cc2)CC1	.
CCCC(=O)Nc1ccc(N2CCN(C(=O)c3ccccc3C)CC2)cc1	444
SMILES	INS promoter act
O=C1CC(C(=O)N2CCOCC2)C2(CCCC2)O1 (stereo unspecified)	.
Cc1ccc(N(C(=O)CCl)C(C(=O)NC2CCCCC2)c2cccnc2)cc1C (stereo unspecified)	.
Cc1cc(C)n(-c2nc(Nc3ccccc3)nc(-n3nc(C)cc3C)n2)n1	.
O=C(c1cccnc1)N1CCN(C(=O)c2cccs2)CC1	456
CCOC(=O)C1CCN(C(=O)C2CCCCC2)CC1	561.5
COC(=O)CCSCC(=O)N1N=C(c2ccc(Br)cc2)CC1c1cccc(OC)c1OC (stereo unspecified)	387
CCOc1cc(-c2noc(CCC(=O)Nc3cccnc3)n2)ccc1OC	.
O=C(/C=C/c1c(Cl)cccc1Cl)NCCc1ccccc1	.
N#C/C(=C\c1ccc([N+](=O)[O-])o1)C(=O)Nc1ccc(F)cc1	400
CCOC(=O)c1c(NC(=O)CN2CCOCC2)sc2c1CCCC2=O	.
COCC(C)n1c(C)cc(C(=O)COC(=O)c2ccc(N3CCCC3=O)cc2)c1C (stereo unspecified)	.
CCOc1cc(NS(=O)(=O)c2ccccc2)c(OCC)cc1NC(=O)c1ccco1	.
Cc1ccc(S(=O)(=O)N(CC(=O)NN=C2CCN(C)CC2)c2ccc(C(C)C)cc2)cc1	.
CC(C)C(NS(=O)(=O)c1cccs1)C(=O)NCc1ccc2c(c1)OCO2 (stereo unspecified)	162.5
CCn1c(=O)n(CC)c2cc(S(N)(=O)=O)c(C)cc21	525.0
Cc1ccc(S(=O)(=O)Nc2ccccc2C(=O)Nc2nc(-c3ccc(F)cc3)cs2)cc1	.
N#C/C(=C\c1ccc(N2CCCCC2)o1)C(=O)Nc1cccc(Br)c1	.
O=c1c2ccccc2nc2ccc(NCc3cccs3)nn12	.
O=C(O)CC1S/C(=N/N=C/c2ccc([N+](=O)[O-])cc2)N(c2ccc(O)cc2)C1=O (stereo unspecified)	.
CCNc1nc(N)nc(-c2cc(Cl)ccc2O)n1	.
COc1cccc(NC(=S)NNC(=O)Cn2nc(C(F)(F)F)cc2C)c1	.
Cc1cc(=O)n2[nH]c(NCc3ccccc3F)nc2n1	.
CC(=O)C1=C(O)C(=O)N(CCCn2ccnc2)C1c1ccc(Br)cc1 (stereo unspecified)	347
Brc1ccc(CSc2nnc(-c3ccccn3)n2Cc2ccco2)cc1	.
Cc1cc(-c2sccc2C)nc(-n2cccc2)n1	.
SMILES	INS promoter act
COc1cccc(C2CC(c3ccc(NS(C)(=O)=O)cc3)=NN2C(=O)c2ccccc2)c1OC (stereo unspecified)	.
COc1ccc(C(=O)NC2=NCCS2)cc1S(=O)(=O)N1CCCCC1C (stereo unspecified)	.
CCc1nnc(NC(=O)CSc2ccc(-c3ccccc3OC)nn2)s1	.
O=C(O)CC(NC(=O)c1ccc2c(c1)OCO2)c1cccc([N+](=O)[O-])c1 (stereo unspecified)	464
COc1ccccc1Nc1nc(N)nc(CN2CC(C)CC(C)C2)n1 (stereo unspecified)	.
O=C1CCC([N+](=O)[O-])C(c2ccc(Cl)cc2Cl)N1 (stereo unspecified)	.
CN1/C(=C\C=C2/C(=O)Oc3ccccc3C2=O)C(C)(C)c2ccccc21	222.6
Cn1nc(C(=O)OCCN2C(=O)c3ccccc3C2=O)c2ccccc2c1=O	.
C=CCC1(O)C(=O)N2C(=C1C(=O)N1CCOCC1)c1ccccc1CC2(C)C (stereo unspecified)	.
O=C(Nc1ncc2c(n1)CC(c1ccco1)CC2=O)c1ccccc1 (stereo unspecified)	.
CC1CCN(C(=O)C2(NC(=O)Nc3cccc(F)c3)CCCCC2)CC1	.
O=C(Nc1ccc(NS(=O)(=O)c2ccccc2)cc1)c1cccnc1	.
O=C(Nc1nc2ccccc2s1)C1CC(=O)N(c2ccc(Br)cc2)C1 (stereo unspecified)	.

Source: PubChem BioAssay (Columbia University Molecular Screening Center)
